Experimental findings from ChEMBL document CHEMBL3621114, “Design and Synthesis of Non-Peptide, Selective Orexin Receptor 2 Agonists” (J Med Chem, 2015) are described below.

Calls of active or inactive are those of the source. The calls are words filed in the database; no cut-off is given here.

The target of data set [1] is T1, Orexin receptor type 2 (Homo sapiens, UniProt O43614).
T1 sequence (O43614 whole entry): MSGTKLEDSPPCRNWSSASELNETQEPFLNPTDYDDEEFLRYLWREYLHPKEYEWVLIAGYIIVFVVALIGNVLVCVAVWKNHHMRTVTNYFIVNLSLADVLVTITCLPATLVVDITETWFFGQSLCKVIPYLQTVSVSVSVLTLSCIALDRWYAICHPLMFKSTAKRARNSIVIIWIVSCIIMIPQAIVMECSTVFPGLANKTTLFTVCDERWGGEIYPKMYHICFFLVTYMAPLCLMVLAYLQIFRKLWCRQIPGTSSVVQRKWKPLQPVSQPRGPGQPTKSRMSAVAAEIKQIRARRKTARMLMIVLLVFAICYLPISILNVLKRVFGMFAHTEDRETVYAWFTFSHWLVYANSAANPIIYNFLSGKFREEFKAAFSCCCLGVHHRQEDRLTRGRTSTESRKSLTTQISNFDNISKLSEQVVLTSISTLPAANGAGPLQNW
The data set can be described thus: Agonist activity at human OX2R expressed in CHOK1 cells by NFAT-response luciferase reporter gene assay. The class given is cell-based. The settings on record: cho-k1. A general note: Reporter assays use an easily measured gene product as a stand-in for the process of interest.

Data set [2] has as its target T2, Orexin/Hypocretin receptor type 1 (Homo sapiens, UniProt O43613).
T2 sequence (O43613 whole entry): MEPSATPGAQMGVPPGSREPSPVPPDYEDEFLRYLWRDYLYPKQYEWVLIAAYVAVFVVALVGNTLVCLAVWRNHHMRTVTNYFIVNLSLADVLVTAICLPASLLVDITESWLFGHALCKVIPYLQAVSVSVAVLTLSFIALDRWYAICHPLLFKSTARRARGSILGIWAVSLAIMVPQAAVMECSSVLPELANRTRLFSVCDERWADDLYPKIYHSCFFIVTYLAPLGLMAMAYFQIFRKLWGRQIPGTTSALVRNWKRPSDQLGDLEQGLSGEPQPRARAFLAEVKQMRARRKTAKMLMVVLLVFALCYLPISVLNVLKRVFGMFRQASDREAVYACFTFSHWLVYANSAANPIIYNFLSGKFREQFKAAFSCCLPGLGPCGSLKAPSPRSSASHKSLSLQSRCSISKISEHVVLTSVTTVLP
Description: Agonist activity at human OX1R expressed in CHOK1 cells by calcium mobilization assay. The class given is functional, cell-based, CHO-K1. A general note: A change in cytosolic calcium serves as a functional read-out for many receptors and channels.

The target of data set [3] is T3, Orexin receptor type 2 (Homo sapiens) (UniProt O43614).
T3 sequence (whole entry): T1 sequence (O43614 whole entry)
Description: Agonist activity at human OX2R expressed in CHOK1 cells at 10 uM by NFAT-response luciferase reporter gene assay relative to orexin-A. The class given is cell-based. As to conditions: CHO-K1.

Data set [4] concerns the target T3, Orexin receptor type 2 (Homo sapiens). Description: Agonist activity at human OX2R expressed in CHOK1 cells at 10 uM by calcium mobilization assay relative to orexin-A. The class given is functional, cell-based. The settings on record: CHO-K1.
Data set [5] concerns the target T1, Orexin receptor type 2. Description: Agonist activity at human OX2R expressed in CHOK1 cells by calcium mobilization assay.
Data set [6] has as its target T3, Orexin receptor type 2 (Homo sapiens). The data set can be described thus: Agonist activity at human OX2R expressed in CHOK1 cells at 10 uM by calcium mobilization assay relative to orexin-A. The settings on record: CHO-K1.
Data set [7] addresses T1, Orexin receptor type 2. The data set can be described thus: biochemical.
The target in data set [8] is T4, Orexin/Hypocretin receptor type 1 (Homo sapiens) (UniProt O43613).
T4 sequence (whole entry): T2 sequence (O43613 whole entry)
Description: Agonist activity at human OX1R expressed in CHOK1 cells by calcium mobilization assay relative to orexin-A. As to conditions: CHO-K1. The class given is functional, cell-based.

Another data set has as its system CHO-K1. Description: Selectivity index, ratio of EC50 for human OX1R expressed in CHOK1 cells to EC50 for human OX2R expressed in CHOK1 cells. The class given is cell-based.
For data set [9], the system named is Mus musculus. Description: Induction of wakefullness in OX1R/OX2R double knock out C57BL/6J mouse assessed as increase in wake time by measuring EEG/EMG signals at 260 nmol, icv dosed on every other day during light phase. The class given is functional, organism-based. In short, it runs like this: (§1)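 Intracerebroventricular injection during the light phase, given at 6 h into the light phase (ZT6). Saline was the vehicle control. Sleep/wake states were scored from EEG/EMG recordings, and the read-out was cumulative time awake within 2 h after dosing. Wild-type C57BL/6J mice and OX1R/OX2R double-knockout mice were used.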

The subject of data set [10] is Mus musculus. The data set can be described thus: Induction of wakefullness in C57BL/6J mouse assessed as EEG/EMG signals at 32 to 260 nmol, icv dosed on every other day during light phase. The class given is functional, organism-based. A digest of the protocol: as §1
In data set [11] the test system is Mus musculus. The data set can be described thus: Induction of wakefullness in C57BL/6J mouse assessed as increase in wake time by measuring EEG/EMG signals at 260 nmol, icv dosed on every other day during light phase. The class given is functional. A digest of the protocol:
as §1

Data set [12] concerns the target T3, Orexin receptor type 2 (Homo sapiens). Description: Agonist activity at human OX2R expressed in CHOK1 cells at 1 uM by calcium mobilization assay relative to orexin-A. As to conditions: CHO-K1. The class given is functional, cell-based.
The target is the same in data set [13]. Description: Agonist activity at human OX2R expressed in CHOK1 cells at 5 uM by NFAT-response luciferase reporter gene assay relative to orexin-A. The class given is cell-based. As to conditions: CHO-K1.
Data set [14] shares this target. Description: Agonist activity at human OX2R expressed in CHOK1 cells at 5 uM by calcium mobilization assay relative to orexin-A. The class given is functional, cell-based. As to conditions: CHO-K1.
Data set [15] is described as follows: Stability in pH 8.0 buffer. The class given is physicochemical.

For `COc1ccc(-c2cccc(C(=O)N(C)C)c2)cc1C(=O)Nc1cccc(NCCNC(=O)c2cccc(C)c2)c1`, the EC50 result (on Orexin receptor type 2 [1]; in data set [2] (cho-k1)) was “Not Active” throughout.
Regarding `COc1ccccc1C(=O)NCCNc1cccc(NS(=O)(=O)c2cc(C(C)C)c(C)cc2OC)c1`, the figures for the Efficacy in data set [3] and in data set [4] were 33% and 22%, respectively.
On to `COc1ccc(-c2cccc(C(=O)N(C)C)c2)cc1S(=O)(=O)Nc1cccc(NCCNC(=O)c2ccccc2)c1`, for which the EC50 on Orexin receptor type 2 [5] was greater than 10000 nM.
In the case of `COc1ccccc1C(=O)NCCNc1cccc(NS(=O)(=O)c2cc(-c3cccc(C(=O)N4CCC4)c3)ccc2OC)c1`, the Emax in data set [6] came out at 85%. Moreover, the EC50 at Orexin receptor type 2 [5] stood at 235 nM.
With `COc1ccc(-c2cccc(C(=O)N(C)C)c2)cc1S(=O)(=O)Nc1cccc(NCCNC(=O)c2cccc(C)c2)c1`, affinity at Orexin receptor type 2 [7] was put at a Ki of 770 nM. The Emax in data set [8] amounted to 100%.
With `COc1ccccc1C(=O)NCCNc1cccc(NS(=O)(=O)c2cc(-c3cccnc3)ccc2OC)c1`, the Emax in data set [6] stood at 88%.
For the compound `COc1ccccc1C(=O)N1CCC(CNS(=O)(=O)c2cc(C(C)C)c(C)cc2OC)CC1`, the Efficacy in data set [3] worked out at 16%. Besides, the Efficacy entry in data set [4] was “inactive”.
Regarding `COC(=O)c1cccc(-c2ccc(OC)c(S(=O)(=O)Nc3cccc(NCCNC(=O)c4ccccc4OC)c3)c2)c1`, the Emax in data set [6] stood at 49%. Besides, the EC50 on Orexin receptor type 2 [5] was greater than 10000 nM.
On to `COc1ccc(-c2cccc(C(=O)N(C)C)c2)cc1S(=O)(=O)Nc1cccc(NCCNC(=O)c2ccccc2N(C)C)c1` [listing 1 of 2 here], for which the results for the EC50 (in [2] (read-out: EC50); on Orexin receptor type 2 [5]) were 2750 nM and 28 nM, respectively.
For `COc1ccc(-c2cccc(C(=O)N(C)C)c2)cc1S(=O)(=O)Nc1cccc(NCCNC(=O)c2cccc(Cl)c2)c1`, the EC50 was 5720 nM in data set [2] (read-out: EC50) and 94 nM at Orexin receptor type 2 [5]. For the same compound, in [8], the Emax amounted to 73%. Besides, in the data set with CHO-K1, the Ratio EC50 amounted to 60.
Consider `COc1cccc(C(=O)NCCNc2cccc(NS(=O)(=O)c3cc(-c4cccc(C(=O)N(C)C)c4)ccc3OC)c2)c1`, for which, in data set [2] (read-out: EC50), the EC50 is 9250 nM. For the same compound, in [8], the Emax amounted to 49%. Further, the Ratio EC50 with CHO-K1 is 280.
In the same order, the values of `COc1ccc(-c2cccc(C(=O)N(C)C)c2)cc1S(=O)(=O)Nc1cccc(NCCNC(=O)c2ccccc2Cl)c1` are 6130 nM, 50% and 198.
For `COc1ccccc1C(=O)NCCNc1cc(C)ccc1NS(=O)(=O)c1cc(C(C)C)c(C)cc1OC`, the Efficacy in [3] was 9%. Besides, the Efficacy result in data set [4] is “inactive”.
`COc1ccccc1C(=O)NCCNc1cccc(NS(=O)(=O)c2cc(-c3ccccc3)ccc2OC)c1`: in data set [6], the Emax came out at 48%. For the same compound, at Orexin receptor type 2 [5], the EC50 was greater than 10000 nM.
In the case of `COc1ccc(-c2cccc(C(=O)N(C)C)c2)cc1S(=O)(=O)Nc1cccc(NCCNC(=O)c2ccccc2N(C)C)c1` [listing 2 of 2 here], the result in the data set on Mus musculus [9] was inactive. Further, the Activity result in the data set with Mus musculus [10] is “Dose-dependent effect”. For the same compound, the Emax in data set [8] is 55%.
On to `COc1ccc(-c2cccc(C(=O)N(C)C)c2)cc1S(=O)(=O)Nc1cccc(NCCNC(=O)c2ccccc2N(C)C)c1.Cl`, for which the Time with Mus musculus [11] turned out to be 53 min.
Turning to `COc1ccccc1C(=O)NCCNc1ccc(NS(=O)(=O)c2cc(C(C)C)c(C)cc2OC)cc1`, the Efficacy in [3] came to 18%; in data set [4] it was 12%.
As to `COc1ccccc1C(=O)NCCNc1cccc(NS(=O)(=O)c2cc(-c3cccc(F)c3)ccc2OC)c1`, in data set [6], the Emax was determined as 47%. The EC50 on Orexin receptor type 2 [5] was greater than 10000 nM.
Regarding `CNC(=O)c1cccc(-c2ccc(OC)c(S(=O)(=O)Nc3cccc(NCCNC(=O)c4ccccc4OC)c3)c2)c1`, the Emax in [12] was determined as 98%.
In the case of `COc1cccc(-c2ccc(OC)c(S(=O)(=O)Nc3cccc(NCCNC(=O)c4ccccc4OC)c3)c2)c1`, the EC50 on Orexin receptor type 2 [5] stood at 800 nM. Also, the Emax in data set [12] was 54%.
For `COc1ccccc1C(=O)NCCNc1cccc(NS(=O)(=O)c2cc(-c3cccc(N)c3)ccc2OC)c1`, the Emax in data set [6] came out at 73%. In addition, the EC50 on Orexin receptor type 2 [5] was greater than 1000 nM.
Take `COc1ccccc1C(=O)NCCNc1cccc(NS(=O)(=O)c2cc(-c3cccc(C(=O)N(C)C)c3)ccc2OC)c1`: the EC50 in data set [2] (read-out: EC50) amounted to 5230 nM. The figures for the Emax in data set [8] and in [12] were 46% and 74%, respectively. In addition, the Ratio EC50 in the data set with CHO-K1 was 105.
`COc1ccccc1C(=O)N[C@H]1CC[C@H](CNS(=O)(=O)c2cc(C(C)C)c(C)cc2OC)CC1` came in with an Efficacy in data set [3] of 24%. Moreover, the Efficacy entry in [4] was “inactive”.
As to `Cc1ccc(S(=O)(=O)n2nc(OC(=O)c3c(-c4ccccc4Cl)noc3C)cc2N)cc1`, the Efficacy in data set [13] was determined as 36%. The Efficacy result in data set [14] was “inactive”. Besides, the Stability result in data set [15] is listed as “Unstable”.

The term EC50 denotes the concentration needed to bring the measured effect to its halfway point. The Emax is the greatest response seen or fitted, relative to the assay's reference. A word on the Ki: it is a measure of affinity in units of concentration, obtained from inhibition or displacement. Low readings indicate higher affinity, high ones lower affinity.
